In ChEMBL document CHEMBL3102803, “Design, synthesis, and biological evaluation of novel piperidine-4-carboxamide derivatives as potent CCR5 inhibitors” (Eur J Med Chem, 2014):

Legend:
[1] = target: T1, C-C chemokine receptor type 5 (Homo sapiens, UniProt P51681); experiment: Inhibition of CCR5 (unknown origin) expressed in CHO cells assessed as inhibition of RANTES-induced intracellular Ca2+ mobilization after 10 mins by Fluo-4 AM staining-based fluorescence assay; format: functional, cell-based
[2] = system: HEK293; experiment: Cytotoxicity against HEK293 cells at 50 uM after 7 hrs by CCK-8 assay; format: cell-based; conditions: human, hek293, 7 h
Outline: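 HEK293 cells at 5000 cells/well preincubated 24 h at 37 °C in 5% CO2, then exposed to compound for 7 h. CCK-8 reagent added, plates incubated a further 2 h at 37 °C, and absorbance read at […].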

[3] = target: hERG (KCNH2) (Homo sapiens, UniProt Q12809); experiment: Inhibition of human ERG at 3 uM by patch clamp assay
[4] = Oral bioavailability in Sprague-Dawley rat at 25 mg/kg; format: ADME, organism-based; conditions: in vivo
[5] = Half life in Sprague-Dawley rat at 25 mg/kg, po; format: ADME, organism-based; set-up: dose 25 mg/kg, route oral; conditions: in vivo
[6] = Half life in Sprague-Dawley rat at 4 mg/kg, iv; format: ADME, organism-based; set-up: dose 4 mg/kg, route intravenous; conditions: in vivo
[7] = AUC (0 to 24 hrs) in Sprague-Dawley rat at 25 mg/kg, po; format: ADME, organism-based; set-up: time < 24 hr, dose 25 mg/kg, route oral; conditions: plasma
[8] = AUC (0 to 24 hrs) in Sprague-Dawley rat at 4 mg/kg, iv; format: ADME, organism-based; set-up: time < 24 hr, dose 4 mg/kg, route intravenous; conditions: plasma
[9] = Plasma clearance in Sprague-Dawley rat at 25 mg/kg, po; format: ADME, organism-based; set-up: dose 25 mg/kg, route oral
[10] = Plasma clearance in Sprague-Dawley rat at 4 mg/kg, iv; format: ADME, organism-based; set-up: dose 4 mg/kg, route intravenous
[11] = system: Rattus norvegicus; experiment: Volume of distribution at steady state in Sprague-Dawley rat at 25 mg/kg, po; format: ADME, organism-based; set-up: dose 25 mg/kg, route oral; conditions: in vivo
[12] = Volume of distribution at steady state in Sprague-Dawley rat at 4 mg/kg, iv; format: ADME, organism-based; set-up: dose 4 mg/kg, route intravenous; conditions: in vivo, read-out: Vdss
[13] = system: Human immunodeficiency virus 1; experiment: Antiviral activity against HIV-1 infected in human SupT1 cells assessed as inhibition of viral infectivity after 48 hrs by luciferase reporter gene assay; format: functional, organism-based; conditions: Human immunodeficiency virus 1, SUP-T1, 48 h
Outline: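 Pseudovirions made by co-transfecting 293T cells with pNL-Luc-E- and pENV-R5. Supernatant collected at 48 h, filtered, and capsid protein quantified by p24 antigen-capture ELISA. SupT1 cells (1 × 10^5) infected with supernatant in the presence of compound, lysed 48 h post-infection, and firefly luciferase activity measured.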

[14] = target: T1, C-C chemokine receptor type 5; experiment: Antagonist activity at CCR5 (unknown origin) expressed in CHO cell membranes assessed as inhibition of RANTES-stimulated [35S]-GTPgammaS binding after 1 hr by liquid scintillation counting analysis; format: functional

T1 sequence (P51681 whole entry): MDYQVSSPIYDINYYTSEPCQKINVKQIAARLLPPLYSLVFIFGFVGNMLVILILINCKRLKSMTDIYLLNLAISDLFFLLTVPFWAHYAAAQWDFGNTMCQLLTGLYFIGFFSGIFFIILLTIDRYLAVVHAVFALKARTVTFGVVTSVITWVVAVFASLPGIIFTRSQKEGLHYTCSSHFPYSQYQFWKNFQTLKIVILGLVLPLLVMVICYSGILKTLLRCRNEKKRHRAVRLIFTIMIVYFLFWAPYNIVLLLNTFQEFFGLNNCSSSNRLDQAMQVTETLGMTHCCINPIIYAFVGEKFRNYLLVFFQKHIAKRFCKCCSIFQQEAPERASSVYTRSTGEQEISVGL
hERG (KCNH2), sequence (Q12809 whole entry): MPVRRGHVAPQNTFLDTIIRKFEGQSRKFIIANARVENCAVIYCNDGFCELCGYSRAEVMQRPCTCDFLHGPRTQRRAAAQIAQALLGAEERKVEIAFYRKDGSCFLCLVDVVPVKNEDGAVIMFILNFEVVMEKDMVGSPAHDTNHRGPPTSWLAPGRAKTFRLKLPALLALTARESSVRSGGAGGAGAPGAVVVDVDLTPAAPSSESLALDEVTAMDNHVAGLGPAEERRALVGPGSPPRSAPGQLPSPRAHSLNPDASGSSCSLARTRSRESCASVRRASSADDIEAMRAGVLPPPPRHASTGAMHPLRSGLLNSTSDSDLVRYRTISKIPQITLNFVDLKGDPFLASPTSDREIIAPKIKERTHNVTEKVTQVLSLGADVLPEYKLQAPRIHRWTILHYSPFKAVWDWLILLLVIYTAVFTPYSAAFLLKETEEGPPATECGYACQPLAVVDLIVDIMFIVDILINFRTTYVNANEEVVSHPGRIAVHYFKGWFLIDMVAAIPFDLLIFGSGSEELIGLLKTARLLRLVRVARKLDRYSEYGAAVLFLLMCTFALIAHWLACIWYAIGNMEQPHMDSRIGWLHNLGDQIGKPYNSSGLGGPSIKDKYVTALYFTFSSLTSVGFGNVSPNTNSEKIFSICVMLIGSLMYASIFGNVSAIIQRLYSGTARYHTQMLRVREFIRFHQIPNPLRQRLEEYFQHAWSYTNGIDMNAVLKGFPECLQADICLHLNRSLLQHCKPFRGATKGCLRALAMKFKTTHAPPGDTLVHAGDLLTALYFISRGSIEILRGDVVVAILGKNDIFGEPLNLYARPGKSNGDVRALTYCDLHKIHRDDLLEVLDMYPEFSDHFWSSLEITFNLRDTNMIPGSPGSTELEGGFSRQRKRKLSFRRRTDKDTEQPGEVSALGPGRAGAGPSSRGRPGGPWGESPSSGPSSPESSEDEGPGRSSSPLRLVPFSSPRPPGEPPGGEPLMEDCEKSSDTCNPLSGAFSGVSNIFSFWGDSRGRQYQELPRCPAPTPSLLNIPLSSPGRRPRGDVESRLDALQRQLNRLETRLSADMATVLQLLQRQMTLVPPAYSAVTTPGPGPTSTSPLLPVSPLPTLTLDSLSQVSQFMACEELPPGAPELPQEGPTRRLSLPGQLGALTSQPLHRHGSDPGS

SMILES	IC50 [1] [nM]	Activity [2]	other results
CC(=O)N1CCC(C(=O)N(CCCN2CCC(C(=O)NCCc3ccc(F)cc3)CC2)c2cccc(Cl)c2)CC1	197	Non-toxic	
CC(=O)N1CCC(C(=O)N(CCCN2CCC(C(=O)NCCc3ccccc3)CC2)c2cccc(Cl)c2)CC1	76	Non-toxic	
CCN(C(=O)C1CCN(CCCN(C(=O)C2CCN(C(C)=O)CC2)c2cccc(Cl)c2)CC1)c1ccccc1	> 1000	Non-toxic	
CC(=O)N1CCC(C(=O)N(CCCN2CCC(C(=O)NCc3ccc(C#N)cc3)CC2)c2cccc(Cl)c2)CC1	75.3	Non-toxic	
CC(=O)N1CCC(C(=O)N(CCCN2CCC(C(=O)NCc3ccccc3)CC2)c2cccc(Cl)c2)CC1	25.7	Non-toxic	inhibition at 3 µM [3]: 15.2%; bioavailability [4]: 15%; half-life [5]: 42.6 min; half-life [6]: 44.4 min; AUC(0-t) at 24 h [7]: 3130 ng·h/mL; AUC(0-t) at 24 h [8]: 3250 ng·h/mL; CL/F [9]: 148 mL/min/kg; clearance [10]: 20.8 mL/min/kg; Vdss [11]: 8.99 L/kg; Vd [12]: 1.23 L/kg; IC50 [13]: 73 nM
CC(=O)N1CCC(C(=O)N(CCCN2CCC(C(=O)N(C)Cc3ccccc3)CC2)c2cccc(Cl)c2)CC1	64.1	Non-toxic	
CCN(C(=O)Cc1ccccc1)C1CCN(CCCN(C(=O)C2CCN(C(C)=O)CC2)c2cccc(Cl)c2)CC1	252		IC50 [14]: 7 nM
CCN(Cc1ccc(F)cc1)C(=O)C1CCN(CCCN(C(=O)C2CCN(C(C)=O)CC2)c2cccc(Cl)c2)CC1	320	Non-toxic	
CCN(CCc1ccccc1)C(=O)C1CCN(CCCN(C(=O)C2CCN(C(C)=O)CC2)c2cccc(Cl)c2)CC1	26.4	Non-toxic	
CCN(Cc1ccccc1)C(=O)C1CCN(CCCN(C(=O)C2CCN(C(C)=O)CC2)c2cccc(Cl)c2)CC1	525	Non-toxic	
CC(=O)N1CCC(C(=O)N(CCCN2CCC(C(=O)NCc3ccc(F)cc3)CC2)c2cccc(Cl)c2)CC1	35.5	Non-toxic	
CCN(Cc1ccc(Cl)cc1)C(=O)C1CCN(CCCN(C(=O)C2CCN(C(C)=O)CC2)c2cccc(Cl)c2)CC1	93.5	Non-toxic	
CCN(CCc1ccc(F)cc1)C(=O)C1CCN(CCCN(C(=O)C2CCN(C(C)=O)CC2)c2cccc(Cl)c2)CC1	152	Non-toxic	
CC(=O)N1CCC(C(=O)N(CCCN2CCC(C(=O)Nc3ccccc3)CC2)c2cccc(Cl)c2)CC1	> 1000	Non-toxic	
CCN(Cc1ccc(C#N)cc1)C(=O)C1CCN(CCCN(C(=O)C2CCN(C(C)=O)CC2)c2cccc(Cl)c2)CC1	473	Non-toxic	
Cc1nnc(C(C)C)n1[C@H]1C[C@H]2CC[C@@H](C1)N2CC[C@H](NC(=O)C1CCC(F)(F)CC1)c1ccccc1 [MARAVIROC]			IC50 [13]: 1.1 nM
CCN(Cc1ccc(C)cc1)C(=O)C1CCN(CCCN(C(=O)C2CCN(C(C)=O)CC2)c2cccc(Cl)c2)CC1	202	Non-toxic	
CCN(CCc1ccc(Cl)cc1)C(=O)C1CCN(CCCN(C(=O)C2CCN(C(C)=O)CC2)c2cccc(Cl)c2)CC1	126	Non-toxic	
CC(=O)N1CCC(C(=O)N(CCCN2CCC(C(=O)NCCc3ccc(Cl)cc3)CC2)c2cccc(Cl)c2)CC1	86.7	Non-toxic	
CC(=O)N1CCC(C(=O)N(CCCN2CCC(C(=O)NCc3ccc(Cl)cc3)CC2)c2cccc(Cl)c2)CC1	25.5	Non-toxic	IC50 [13]: 94.1 nM
